For one series, the system named is Bacillus cereus. Put plainly: Antibacterial activity against Bacillus cereus ATCC 11778 by double-dilution technique. It counts as functional. A digest of the protocol: (§1)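 MIC measured against each bacterial strain using a double-dilution series of each compound. Every determination was run in duplicate or triplicate.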
Series [1] relates to Staphylococcus aureus. Briefly: Antibacterial activity against Staphylococcus aureus expressing NorA by double-dilution technique. It counts as functional. A digest of the protocol: (§2)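 Double-dilution series of each compound against each strain, reported as MIC. Runs done in duplicate or triplicate.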
A short description of series [2]: Drug metabolism assessed as aminoglycoside 2'-N-acetyltransferase Ic (unknown origin)-mediated conversion at 100 uM by micro plate reader analysis relative to tobramycin. Format: ADME. In outline: (§3)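 Ellman assay: CoASH release coupled to DTNB (2 mM), read at 412 nm every 30 s for 1 h at 25 °C. Compound at 100 μM. Conditions by enzyme: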
The nature of series [3]: Drug metabolism assessed as aminoglycoside 3-N-acetyltransferase AAC(3)-IV (unknown origin)-mediated conversion at 100 uM by micro plate reader analysis relative to tobramycin. Format: ADME. A digest of the protocol:
as §3

Series [4] deals with Mycolicibacterium smegmatis. Put plainly: Antibacterial activity against Mycobacterium smegmatis str. MC2 155 by double-dilution technique. It counts as functional.
The subject of series [5] is Staphylococcus epidermidis. Briefly: Antibacterial activity against biofilm negative Staphylococcus epidermidis ATCC 12228 by double-dilution technique. Format: functional. In outline: as §1
For a further series, the system named is Streptococcus pyogenes. Briefly: Antibacterial activity against Streptococcus pyogenes Serotype M12 MGAS9429 by double-dilution technique. It counts as functional. In outline: as §1
Series [6] concerns Bacillus subtilis. Briefly: Antibacterial activity against Bacillus subtilis 168 by double-dilution technique. Format: functional. A digest of the protocol: as §2
For a further series, the system named is Bacillus anthracis. Briefly: Antibacterial activity against Bacillus anthracis 34F2 Sterne by double-dilution technique. Format: functional. In outline: as §2
Series [7] can be described thus: Drug metabolism assessed as enhanced intracellular survival protein (unknown origin)-mediated conversion at 100 uM by micro plate reader analysis relative to tobramycin. Format: ADME. In outline: as §3
Series [8] relates to Escherichia coli. Briefly: Antibacterial activity against Escherichia coli MC1061 by double-dilution technique. It counts as functional. In outline: as §2
In series [9] the test system is Escherichia coli. Put plainly: Inhibition of protein synthesis in Escherichia coli S30 extracts after 90 mins by coupled transcription/translation assay. It counts as functional. As to conditions: 1.5 h. In outline: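 E. coli extract coupled transcription/translation with luciferase reporter. Reactions with varying compound concentrations ran 90 min at 37 °C, were chilled on ice, then diluted in Tris-phosphate pH 7.8 buffer containing DTT, glycerol, Triton X-100 and BSA. Luminescence was read immediately after adding luciferase reagent. IC50 came from concentration-response fits of at least two independent experiments.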

Series [10] relates to Staphylococcus aureus. Briefly: Antibacterial activity against Staphylococcus aureus ATCC 29213 by double-dilution technique. Format: functional. In outline:
as §2

In the next series the test system is Listeria monocytogenes. Put plainly: Antibacterial activity against Listeria monocytogenes ATCC 19115 by double-dilution technique. Format: functional. In outline: as §2
Series [11] relates to Bacillus subtilis. Briefly: Antibacterial activity against Bacillus subtilis 168 harboring AAC(6')/APH(2'')-pRB374 by double-dilution technique. Format: functional.
The next series deals with Haemophilus influenzae. Put plainly: Antibacterial activity against Haemophilus influenzae ATCC 51907 by double-dilution technique. Format: functional. A digest of the protocol: as §1

≈ marks a conversion by molar mass, not a printed value.

As a reminder, the IC50 is the point on the concentration scale where inhibition reaches its midpoint.

As for `NC[C@H]1O[C@H](O[C@H]2[C@H](O)[C@@H](O[C@@H]3O[C@H](CSCCOCCSCC(=O)N[C@H](CO)[C@H](O)c4ccc([N+](=O)[O-])cc4)[C@@H](O)[C@H](N)[C@H]3O)[C@H](N)C[C@@H]2N)[C@H](N)C[C@@H]1O`, the MIC in the series with Bacillus cereus is more than 150 µg/mL; against Staphylococcus aureus [1], more than 150 µg/mL; in series [4] it was 18.8 µg/mL (≈ 22.4 µM); in [5], 8 µg/mL (≈ 9.52 µM); in the series with Streptococcus pyogenes, 8 µg/mL (≈ 9.52 µM); with Bacillus subtilis [6], 150 µg/mL (≈ 179 µM). For the same compound, the MIC against Bacillus anthracis is more than 150 µg/mL; against Escherichia coli [8], more than 150 µg/mL; with Staphylococcus aureus [10], more than 150 µg/mL; with Listeria monocytogenes it was more than 150 µg/mL; in the series on Bacillus subtilis [11], more than 150 µg/mL; with Haemophilus influenzae it was 150 µg/mL (≈ 179 µM). For the same compound, the “fold change (FC)” value in [2] turned out to be 2; in [3], 1.8; in series [7] it was 2.9. In the series on Escherichia coli [9], the IC50 worked out at 1490 nM.

Regarding `NC[C@H]1O[C@H](O[C@H]2[C@H](O)[C@@H](O[C@@H]3O[C@H](CSCCOCCSSCCOCCSC[C@H]4O[C@@H](O[C@@H]5[C@@H](O)[C@H](O[C@H]6O[C@H](CN)[C@@H](O)C[C@H]6N)[C@@H](N)C[C@H]5N)[C@H](O)[C@@H](N)[C@@H]4O)[C@@H](O)[C@H](N)[C@H]3O)[C@H](N)C[C@@H]2N)[C@H](N)C[C@@H]1O`, the MIC came out at 75 µg/mL (≈ 63.9 µM) in the series with Bacillus cereus; 9.4 µg/mL (≈ 8.01 µM) in the series on Staphylococcus aureus [1]; 2.3 µg/mL (≈ 1.96 µM) in series [4]; 16 µg/mL (≈ 13.6 µM) in series [5]; 64 µg/mL (≈ 54.5 µM) against Streptococcus pyogenes; 0.6 µg/mL (≈ 0.511 µM) in the series on Bacillus subtilis [6]. The MIC was 37.5 µg/mL (≈ 32 µM) in the series with Bacillus anthracis; 18.8 µg/mL (≈ 16 µM) in the series with Escherichia coli [8]; 37.5 µg/mL (≈ 32 µM) in the series with Staphylococcus aureus [10]; 37.5 µg/mL (≈ 32 µM) against Listeria monocytogenes; 37.5 µg/mL (≈ 32 µM) with Bacillus subtilis [11]; 9.4 µg/mL (≈ 8.01 µM) with Haemophilus influenzae. The “fold change (FC)” value worked out at 2.4 in [2], 2 in series [3] and 4.1 in [7]. This compound also registered an IC50 with Escherichia coli [9] of 270 nM.

Regarding `CCC[C@@H]1C[C@@H](C(=O)NC([C@H]2O[C@H](SC)[C@H](O)[C@@H](O)[C@H]2O)[C@@H](C)SCCOCCSSCCOCCSC[C@H]2O[C@@H](O[C@@H]3[C@@H](O)[C@H](O[C@H]4O[C@H](CN)[C@@H](O)C[C@H]4N)[C@@H](N)C[C@H]3N)C(O)[C@@H](N)[C@@H]2O)N(C)C1` (single isomer, unassigned), the MIC in the series on Bacillus cereus stood at 9.4 µg/mL (≈ 8.45 µM); with Staphylococcus aureus [1], 4.7 µg/mL (≈ 4.22 µM); in series [4] it was 4.7 µg/mL (≈ 4.22 µM); in series [5], 2 µg/mL (≈ 1.8 µM); against Streptococcus pyogenes it was 64 µg/mL (≈ 57.5 µM); in the series with Bacillus subtilis [6], 1.2 µg/mL (≈ 1.08 µM). For the same compound, the MIC was determined as 2.3 µg/mL (≈ 2.07 µM) in the series on Bacillus anthracis; 4.7 µg/mL (≈ 4.22 µM) against Escherichia coli [8]; 2.3 µg/mL (≈ 2.07 µM) against Staphylococcus aureus [10]; 18.8 µg/mL (≈ 16.9 µM) against Listeria monocytogenes; 150 µg/mL (≈ 135 µM) against Bacillus subtilis [11]; 75 µg/mL (≈ 67.4 µM) against Haemophilus influenzae. Moreover, the “fold change (FC)” value stood at 1.6 in series [2], 1.4 in series [3] and 2.6 in series [7]. The compound further registered an IC50 in the series with Escherichia coli [9] of 980 nM.

The values are drawn from ChEMBL document CHEMBL2417431, “Synthesis and evaluation of hetero- and homodimers of ribosome-targeting antibiotics: antimicrobial activity, in vitro inhibition of translation, and drug resistance” (J Med Chem, 2013).
